For data set [1], the system named is Chikungunya virus. As to the kind of experiment: Antiviral activity against Chikungunya virus 899 infected in African green monkey Vero A cells assessed as inhibition of viral RNA replication by RT-qPCR analysis. The class given is functional, organism-based. Particulars: Chikungunya virus, 899, Vero. In general terms: Quantitative PCR measures a nucleic acid by following its amplification.

Data set [2] deals with Chikungunya virus. The data set can be described thus: Antiviral activity against Chikungunya virus infected in African green monkey Vero cells assessed as reduction in virus-induced cytopathic effect after 7 days by MTS assay. The format is functional, organism-based. Particulars: 168 h. A general note: Cytopathic effects are the visible damage that an infection or toxin causes in cultured cells.

A short description of data set [3]: Selectivity index, ratio of CC50 for African green monkey Vero cells to EC50 for chikungunya virus infected in African green monkey Vero E6 cells. The class given is toxicity, Vero C1008. Particulars: read-out: Ratio CC50/EC50.
Data set [4] is described as follows: Lipophilicity, log P of the compound. As to conditions: octanol/water. The format is physicochemical.
The nature of data set [5]: Cytotoxicity against African green monkey Vero A cells by MTS assay. The format is cell-based. Particulars: chlorocebus aethiops. The essentials:
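Host-cell metabolism in Vero subtype A cells was measured by MTS read-out. CC50 is the concentration reducing host-cell metabolism by 50%. It was determined only for selected conjugates.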
(In general: Tetrazolium dyes change colour on reduction, which living cells bring about.)

Data set [6] can be described thus: Selectivity index, ratio of CC50 for African green monkey Vero A cells to EC50 for chikungunya virus 899 infected in African green monkey Vero A cells. The class given is toxicity. Particulars: read-out: Ratio CC50/EC50.
Data set [7] concerns Chikungunya virus. As to the kind of experiment: Antiviral activity against Chikungunya virus infected in African green monkey Vero E6 cells assessed as reduction in virus-induced cytopathic effect. The format is functional, organism-based. As to conditions: Vero C1008.
Data set [8] is described as follows: Selectivity index, ratio of CC50 for African green monkey Vero E6 cells to EC50 for chikungunya virus infected in African green monkey Vero cells. The format is toxicity, Vero C1008. As to conditions: read-out: Ratio CC50/EC50.
A short description of data set [9]: Aqueous solubility of the compound measured per 100 ml. The format is physicochemical. As to conditions: buffer.

These results are taken from ChEMBL document CHEMBL4400522, “Chikungunya virus inhibition by synthetic coumarin-guanosine conjugates” (Eur J Med Chem, 2019).

For orientation: EC50 means the midpoint of the concentration-response curve. As usually defined, the logP is a log measure of how a compound divides between an organic and an aqueous phase. As a reminder, the CC50 is the concentration that lowers cell viability or growth by half.

In the case of `Nc1nc(SCc2cc3cc(Br)ccc3oc2=O)c2nc(SCc3ccccc3)n([C@@H]3O[C@H](CO)[C@@H](O)[C@H]3O)c2n1`, the EC50 with Chikungunya virus [1] is greater than 152 µM.
`C=C(C)[C@@]12OC3(c4ccccc4)O[C@@H]1[C@@H]1[C@@H]4O[C@]4(CO)[C@@H](O)[C@@]4(O)[C@@H](C=C(C)[C@@H]4O)[C@@]1(O3)[C@H](C)[C@@H]2OC(=O)C(C)CCCCCCCC` (stereo partly specified): in the data set on Chikungunya virus [2], the EC50 was 0.6 µM. Further, the selectivity ratio in [3] turned out to be 71.7.
Take `Cc1ccc2oc(=O)c(CSc3nc(N)nc4c3nc(SCc3cc5cc(C)ccc5oc3=O)n4[C@@H]3O[C@H](CO)[C@@H](O)[C@H]3O)cc2c1`: the logP in [4] was found to be 3.22. The compound further registered a CC50 in data set [5] of 81.3 µM. For the same compound, the selectivity ratio in [6] came out at 1.98. Further, the concentration for a half-maximal effect (EC50) in the data set with Chikungunya virus [1] is 40.9 µM.
On to `Nc1nc(SCc2cc3cc(Cl)ccc3oc2=O)c2nc(SCc3ccccc3)n([C@@H]3O[C@H](CO)[C@@H](O)[C@H]3O)c2n1`, for which the EC50 in the data set with Chikungunya virus [1] was greater than 163 µM.
As to `Nc1nc(SCc2cc3ccccc3oc2=O)c2nc(SCc3cccc4ccccc34)n([C@@H]3O[C@H](CO)[C@@H](O)[C@H]3O)c2n1`, the EC50 in the data set with Chikungunya virus [1] was greater than 159 µM.
`COc1ccc2oc(=O)c(CSc3nc(N)nc4c3nc(SCc3ccccc3)n4[C@@H]3O[C@H](CO)[C@@H](O)[C@H]3O)cc2c1`: the logP in data set [4] amounted to 2.78. The EC50 in the data set on Chikungunya virus [1] was greater than 164 µM.
For the compound `CSc1nc2c(SCc3cc4cc(C)ccc4oc3=O)nc(N)nc2n1[C@@H]1O[C@H](CO)[C@@H](O)[C@H]1O`, the half-maximal effective concentration (EC50) in the data set on Chikungunya virus [1] is greater than 194 µM.
On the same count and under the same terms, with `Nc1nc2c(nc(SCc3ccccc3)n2[C@@H]2O[C@H](CO)[C@@H](O)[C@H]2O)c(=S)[nH]1` the figure was greater than 237 µM; with `Nc1nc(SCc2cc3ccccc3oc2=O)c2nc(SCc3ccccc3)n([C@@H]3O[C@H](CO)[C@@H](O)[C@H]3O)c2n1`, greater than 173 µM.
As for `Nc1nc(SCc2cc3ccccc3oc2=O)c2nc(SCc3cc4ccccc4oc3=O)n([C@@H]3O[C@H](CO)[C@@H](O)[C@H]3O)c2n1`, the EC50 with Chikungunya virus [1] is greater than 154 µM.
Consider `Nc1nc2c(nc(SCc3cccc4ccccc34)n2[C@@H]2O[C@H](CO)[C@@H](O)[C@H]2O)c(=S)[nH]1`, for which the EC50 with Chikungunya virus [1] was greater than 212 µM.
The same measure, in the same setting: the same measure for `CSCc1cc2ccccc2oc1=O`: greater than 485 µM; for `Nc1nc(SCc2cc3cc(F)ccc3oc2=O)c2nc(SCc3cc4cc(F)ccc4oc3=O)n([C@@H]3O[C@H](CO)[C@@H](O)[C@H]3O)c2n1`: greater than 146 µM.
In [4], `COc1cccc2cc(CSc3nc(N)nc4c3nc(SCc3cc5cccc(OC)c5oc3=O)n4[C@@H]3O[C@H](CO)[C@@H](O)[C@H]3O)c(=O)oc12` gave a logP of 2.97. For the same compound, in data set [5], the 50% cytotoxic concentration (CC50) turned out to be 96.5 µM. In addition, the selectivity ratio in data set [6] was 9.37. In addition, the concentration for a half-maximal effect (EC50) in the data set with Chikungunya virus [1] was 10.3 µM.
Compound `Nc1nc2c(nc(S)n2[C@@H]2O[C@H](CO)[C@@H](O)[C@H]2O)c(=S)[nH]1` registered a logP in [4] of -0.13. For the same compound, the EC50 with Chikungunya virus [1] is greater than 302 µM.
Consider `Nc1nc(SCc2cc3cc(Br)ccc3oc2=O)c2nc(SCc3cc4cc(Br)ccc4oc3=O)n([C@@H]3O[C@H](CO)[C@@H](O)[C@H]3O)c2n1`, for which the EC50 in the data set with Chikungunya virus [1] was greater than 124 µM.
With `CSc1nc2c(SCc3cc4cc(Br)ccc4oc3=O)nc(N)nc2n1[C@@H]1O[C@H](CO)[C@@H](O)[C@H]1O`, the half-maximal effective concentration (EC50) with Chikungunya virus [1] is greater than 172 µM.
Still for that read-out and setting: the same measure for `CSc1nc2c(SCc3cc4ccccc4oc3=O)nc(N)nc2n1[C@@H]1O[C@H](CO)[C@@H](O)[C@H]1O`: greater than 198 µM.
Consider `CCN1C(=O)CCSC1c1cc2cc(Cc3ccc4oc(C5SCCC(=O)N5CC)cc4c3)ccc2o1` (stereo unspecified), for which, in the data set with Chikungunya virus [7], the EC50 was found to be 1.9 µM. For the same compound, the selectivity ratio in data set [8] is 75.
Take `COc1cccc2cc(CSc3nc(N)nc4c3nc(SC)n4[C@@H]3O[C@H](CO)[C@@H](O)[C@H]3O)c(=O)oc12`: the EC50 in the data set with Chikungunya virus [1] is greater than 188 µM.
As for `COc1ccc2oc(=O)c(CSc3nc(N)nc4c3nc(SCc3cccc5ccccc35)n4[C@@H]3O[C@H](CO)[C@@H](O)[C@H]3O)cc2c1`, the logP in data set [4] turned out to be 3.77. Moreover, the CC50 in data set [5] was greater than 227 µM. For the same compound, in data set [6], the selectivity ratio is greater than 16.3. Moreover, the concentration giving a half-maximal response (EC50) in the data set with Chikungunya virus [1] was found to be 13.9 µM.
In the case of `Nc1nc(SCc2cc3cc(Cl)ccc3oc2=O)c2nc(SCc3cc4cc(Cl)ccc4oc3=O)n([C@@H]3O[C@H](CO)[C@@H](O)[C@H]3O)c2n1`, in the data set on Chikungunya virus [1], the EC50 was greater than 140 µM.
Same read-out and setting: with `CSc1nc2c(SCc3cc4cc(Cl)ccc4oc3=O)nc(N)nc2n1[C@@H]1O[C@H](CO)[C@@H](O)[C@H]1O` the figure was greater than 186 µM.
For `COc1ccc2oc(=O)c(CSc3nc(N)nc4c3nc(SCc3cc5cc(OC)ccc5oc3=O)n4[C@@H]3O[C@H](CO)[C@@H](O)[C@H]3O)cc2c1`, in [4], the logP was 3.01. In data set [5], the CC50 was greater than 212 µM. Besides, the selectivity ratio in data set [6] is greater than 21.7. Besides, the solubility in data set [9] stood at 7.2 mg. Besides, in the data set with Chikungunya virus [1], the EC50 came out at 9.9 µM.
